These results are taken from ChEMBL document CHEMBL1806362, “Synthesis of some new [1,2,4]triazolo[3,4-b][1,3,4]thiadiazines and [1,2,4]triazolo[3,4-b][1,3,4] thiadiazoles starting from 5-nitro-2-furoic acid and evaluation of their antimicrobial activity” (Bioorg Med Chem, 2011).

In one experiment the test system is Escherichia coli. Nature of the experiment: Antibacterial activity against Escherichia coli after 24 hrs by broth dilution method. The class given is functional. The essentials: (§1)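 NCCLS broth dilution in 96-well microtitre plates. Inoculum adjusted with sterile saline to 1.0×10^5 c.f.u./ml. Compounds dissolved in DMSO, with a broth-plus-DMSO solvent control. Incubated 24 h at 37 °C. MIC is the lowest concentration without visible growth. For MBC, clear wells were plated on Mueller Hinton agar for 24 h at 37 °C; MBC is the lowest concentration with no colonies. Duplicates, repeated three times; values in μg/ml.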
Background: Dilution methods test growth across graded concentrations, often in twofold steps.

The next experiment has as its system Staphylococcus aureus. Kind of experiment: Antibacterial activity against Staphylococcus aureus after 24 hrs by broth dilution method. The class given is functional. The gist of the method: as §1
Another experiment concerns HepG2. Kind of experiment: Cytotoxicity against human HepG2 cells after 48 hrs by sulforhodamine B assay. To be noted: HepG2, 48 h. Type of experiment: functional, cell-based. The essentials:
(§2)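 SRB assay. Cells seeded at 10⁴ cells/well and left 24 h to attach. Exposed to 0, 1, 2.5, 5 and 10 μg/ml for 48 h at 37 °C in humidified 5% CO₂. Fixed with trichloroacetic acid and stained 30 min with 0.4% SRB in 1% acetic acid. Washed with 1% acetic acid; bound dye extracted with Tris EDTA and absorbance read. IC50 taken from surviving fraction versus concentration curves.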
In general terms: In SRB staining, fixed cells bind dye roughly in proportion to their protein.

Another experiment concerns HCT-116. Nature of the experiment: Cytotoxicity against human HCT116 cells after 48 hrs by sulforhodamine B assay. Type of experiment: functional, cell-based. To be noted: HCT-116, 48 h. The essentials:
as §2

SMILES strings stand for the structures. Converted amounts (≈) assume the structure as drawn.

With `Nn1c(S)nnc1-c1ccc([N+](=O)[O-])o1`, in the experiment with Escherichia coli, the minimal bactericidal concentration (MBC) (in general, the smallest concentration meeting the test's criterion for killing) came out at 200 µg/mL (≈ 880 µM) and the MIC (commonly the smallest concentration in the dilution series that meets the test's criterion for growth inhibition) stood at 25 µg/mL (≈ 110 µM). In the experiment with Staphylococcus aureus, the MBC was 200 µg/mL (≈ 880 µM) and the MIC turned out to be 50 µg/mL (≈ 220 µM).
In the experiment with Escherichia coli, `O=[N+]([O-])c1ccc(-c2nnc3n2NC(c2ccc[nH]2)S3)o1` (stereo unspecified) gave an MBC of 200 µg/mL (≈ 657 µM) and an MIC of 25 µg/mL (≈ 82.2 µM). In the experiment on Staphylococcus aureus, the minimum bactericidal concentration (MBC) is 200 µg/mL (≈ 657 µM) and the minimal inhibitory concentration (MIC) came to 25 µg/mL (≈ 82.2 µM).
Turning to `O=[N+]([O-])c1ccc(-c2nnc3n2NC(c2ccco2)S3)o1` (stereo unspecified), in the experiment with Escherichia coli, the MBC turned out to be 200 µg/mL (≈ 655 µM) and the MIC is 25 µg/mL (≈ 81.9 µM). In the experiment with Staphylococcus aureus, this molecule had a minimal bactericidal concentration (MBC) of 200 µg/mL (≈ 655 µM) and an MIC of 25 µg/mL (≈ 81.9 µM).
In the experiment on Escherichia coli, `O=[N+]([O-])c1ccc(-c2nnc3n2NC(c2ccc([N+](=O)[O-])o2)S3)o1` (stereo unspecified) registered an MBC of 200 µg/mL (≈ 571 µM) and an MIC of 25 µg/mL (≈ 71.4 µM). Besides, in the experiment on Staphylococcus aureus, the MBC came to 200 µg/mL (≈ 571 µM) and the minimum inhibitory concentration (MIC) was found to be 25 µg/mL (≈ 71.4 µM).
As to `O=[N+]([O-])c1ccc(-c2nnc3n2NC(c2cccs2)S3)o1` (stereo unspecified), in the experiment on Escherichia coli, the minimum bactericidal concentration (MBC) was found to be 200 µg/mL (≈ 622 µM) and inhibition of growth (MIC) required 50 µg/mL (≈ 156 µM). Also, in the experiment on Staphylococcus aureus, the minimal bactericidal concentration (MBC) was 200 µg/mL (≈ 622 µM) and the minimum inhibitory concentration (MIC) was determined as 25 µg/mL (≈ 77.8 µM).
Consider `O=[N+]([O-])c1ccc(-c2nnc3n2NC(c2ccc([N+](=O)[O-])s2)S3)o1` (stereo unspecified), for which the MBC in the experiment on Escherichia coli and in the experiment with Staphylococcus aureus was 200 µg/mL (≈ 546 µM) throughout. Also, the minimum inhibitory concentration (MIC) with Escherichia coli was found to be 50 µg/mL (≈ 136 µM); in the experiment with Staphylococcus aureus it was 25 µg/mL (≈ 68.2 µM).
In the experiment on Escherichia coli, `CCNc1nn2c(-c3ccc([N+](=O)[O-])o3)nnc2s1` returned an MBC of 200 µg/mL (≈ 714 µM) and a minimal inhibitory concentration (MIC) of 25 µg/mL (≈ 89.2 µM). Moreover, in the experiment on Staphylococcus aureus, the minimum bactericidal concentration (MBC) turned out to be 100 µg/mL (≈ 357 µM) and the lowest concentration to inhibit growth (MIC) was 25 µg/mL (≈ 89.2 µM).
In the experiment with Escherichia coli, `CCCCNc1nn2c(-c3ccc([N+](=O)[O-])o3)nnc2s1` came in with a minimal bactericidal concentration (MBC) of 100 µg/mL (≈ 324 µM) and an MIC of 25 µg/mL (≈ 81.1 µM). Further, in the experiment with Staphylococcus aureus, the minimal bactericidal concentration (MBC) was found to be 200 µg/mL (≈ 649 µM) and the minimal inhibitory concentration (MIC) was 25 µg/mL (≈ 81.1 µM).
On to `O=[N+]([O-])c1ccc(-c2nnc3sc(Nc4ccccc4)nn23)o1`, for which the IC50 (as a rule, the point on the concentration scale where inhibition reaches its midpoint) came to 4.23 µg/mL (≈ 12.9 µM) in the experiment on HepG2 and 4.38 µg/mL (≈ 13.3 µM) in the experiment on HCT-116. For the same molecule, the minimal bactericidal concentration (MBC) against Escherichia coli came out at 100 µg/mL (≈ 305 µM); against Staphylococcus aureus, 50 µg/mL (≈ 152 µM). Moreover, the MIC in the experiment on Escherichia coli came to 50 µg/mL (≈ 152 µM); with Staphylococcus aureus, 25 µg/mL (≈ 76.1 µM).
Consider `O=[N+]([O-])c1ccc(-c2nnc3sc(Nc4ccc(F)cc4)nn23)o1`, for which the IC50 with HepG2 is 11.3 µg/mL (≈ 32.6 µM); in the experiment on HCT-116 it was 8.91 µg/mL (≈ 25.7 µM). Moreover, the MBC came out at 100 µg/mL (≈ 289 µM) in the experiment on Escherichia coli and 50 µg/mL (≈ 144 µM) in the experiment with Staphylococcus aureus. Besides, the minimal inhibitory concentration (MIC) against Escherichia coli and in the experiment with Staphylococcus aureus was 25 µg/mL (≈ 72.2 µM) each time.
As for `CCc1ccc(Nc2nn3c(-c4ccc([N+](=O)[O-])o4)nnc3s2)cc1`, the IC50 with HepG2 stood at 3.78 µg/mL (≈ 10.6 µM); in the experiment with HCT-116 it was 6.65 µg/mL (≈ 18.7 µM). Also, the MBC with Escherichia coli and in the experiment on Staphylococcus aureus was 50 µg/mL (≈ 140 µM) throughout. In addition, the MIC with Escherichia coli and in the experiment with Staphylococcus aureus was 25 µg/mL (≈ 70.2 µM) in each case.
Take `O=[N+]([O-])c1ccc(-c2nnc3n2N=C(c2ccccc2)CS3)o1`: the MBC against Escherichia coli and against Staphylococcus aureus was 200 µg/mL (≈ 611 µM) each time. Further, the MIC against Escherichia coli amounted to 50 µg/mL (≈ 153 µM); in the experiment on Staphylococcus aureus it was 100 µg/mL (≈ 306 µM).
As to `O=[N+]([O-])c1ccc(-c2nnc3n2N=C(c2ccc(Cl)cc2)CS3)o1`, in the experiment with Escherichia coli, the minimum bactericidal concentration (MBC) was determined as 200 µg/mL (≈ 553 µM) and the minimum inhibitory concentration (MIC) was determined as 25 µg/mL (≈ 69.1 µM). In the experiment on Staphylococcus aureus, this molecule came in with an MBC of 200 µg/mL (≈ 553 µM) and a minimal inhibitory concentration (MIC) of 25 µg/mL (≈ 69.1 µM).
For `O=[N+]([O-])c1ccc(-c2nnc3n2N=C(c2ccc(Br)cc2)CS3)o1`, the MBC in the experiment on Escherichia coli and in the experiment with Staphylococcus aureus was 200 µg/mL (≈ 492 µM) throughout. Besides, the MIC with Escherichia coli and in the experiment on Staphylococcus aureus was 25 µg/mL (≈ 61.5 µM) throughout.
`O=[N+]([O-])c1ccc(C2=Nn3c(nnc3-c3ccc([N+](=O)[O-])o3)SC2)cc1`: the minimum bactericidal concentration (MBC) against Escherichia coli came to 200 µg/mL (≈ 537 µM); against Staphylococcus aureus, 100 µg/mL (≈ 269 µM). The MIC was 25 µg/mL (≈ 67.1 µM) in the experiment with Escherichia coli and 50 µg/mL (≈ 134 µM) against Staphylococcus aureus.
In the experiment with Escherichia coli, `COc1ccc(C2=Nn3c(nnc3-c3ccc([N+](=O)[O-])o3)SC2)cc1` registered an MBC of 200 µg/mL (≈ 560 µM) and an MIC of 25 µg/mL (≈ 70 µM). In the experiment on Staphylococcus aureus, this molecule showed an MBC of 200 µg/mL (≈ 560 µM) and an MIC of 50 µg/mL (≈ 140 µM).
Turning to `CC1(C)S[C@@H]2[C@H](NC(=O)[C@H](N)c3ccccc3)C(=O)N2[C@H]1C(=O)O` [AMPICILLIN], the MBC against Escherichia coli turned out to be 25 µg/mL (≈ 71.5 µM); in the experiment on Staphylococcus aureus, 50 µg/mL (≈ 143 µM). Moreover, the minimum inhibitory concentration (MIC) in the experiment on Escherichia coli was 12.5 µg/mL (≈ 35.8 µM); with Staphylococcus aureus it was 25 µg/mL (≈ 71.5 µM).
Turning to `COc1cccc2c1C(=O)c1c(O)c3c(c(O)c1C2=O)C[C@@](O)(C(=O)CO)C[C@@H]3O[C@H]1C[C@H](N)[C@H](O)[C@H](C)O1` [DOXORUBICIN], the figures for the IC50 with HepG2 and in the experiment on HCT-116 were 5.5 µg/mL (≈ 10.1 µM) and 3.73 µg/mL (≈ 6.86 µM), respectively.
